Legend:
[1] = molecular target: C-C chemokine receptor type 2 (Mus musculus, UniProt P51683); experiment: Antagonist activity at mouse CCR2; type: functional
[2] = molecular target: T1, C-C chemokine receptor type 2 (Homo sapiens, UniProt P41597); experiment: Antagonist activity at human CCR2 expressed in CHO cells assessed as inhibition of MCP1-induced [35S]-GTPgammaS binding after 3 hrs; type: functional, cell-based
Target sequence in this assay (P41597 whole entry): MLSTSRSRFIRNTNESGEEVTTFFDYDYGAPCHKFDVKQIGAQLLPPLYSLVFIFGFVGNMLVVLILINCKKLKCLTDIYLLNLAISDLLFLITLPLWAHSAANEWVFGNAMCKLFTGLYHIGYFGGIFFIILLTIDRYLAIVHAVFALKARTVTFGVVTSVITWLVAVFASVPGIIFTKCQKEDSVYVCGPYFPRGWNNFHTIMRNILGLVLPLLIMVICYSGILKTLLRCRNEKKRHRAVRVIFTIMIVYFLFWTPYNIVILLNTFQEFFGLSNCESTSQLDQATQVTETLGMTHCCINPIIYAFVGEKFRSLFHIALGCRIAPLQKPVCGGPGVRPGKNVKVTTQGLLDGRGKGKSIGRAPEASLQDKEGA

[3] = molecular target: T2, C-C chemokine receptor type 1 (Homo sapiens, UniProt P32246); experiment: Antagonist activity at human CCR1 assessed as inhibition of MIP-1-alpha-induced [35S]-GTPgammaS binding after 3 to 4 hrs; type: functional
T2 sequence (P32246 whole entry): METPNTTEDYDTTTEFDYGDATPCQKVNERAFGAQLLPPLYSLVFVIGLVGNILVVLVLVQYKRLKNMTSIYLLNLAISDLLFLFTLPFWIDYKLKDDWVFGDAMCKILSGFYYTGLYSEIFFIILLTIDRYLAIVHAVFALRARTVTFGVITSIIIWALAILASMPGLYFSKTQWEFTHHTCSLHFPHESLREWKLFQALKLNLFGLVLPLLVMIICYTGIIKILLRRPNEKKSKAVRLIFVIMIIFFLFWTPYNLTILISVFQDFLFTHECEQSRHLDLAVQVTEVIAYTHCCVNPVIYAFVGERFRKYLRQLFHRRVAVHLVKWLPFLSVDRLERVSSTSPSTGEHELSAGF

Cytochrome P450 2C19 = Cytochrome P450 2C19 (Homo sapiens, UniProt P33261); experiment: Inhibition of CYP2C19; type: ADME
Cytochrome P450 1A2 = molecular target: T3, Cytochrome P450 1A2 (Homo sapiens, UniProt P05177); experiment: Inhibition of CYP1A2; type: ADME
T3 sequence (P05177 whole entry): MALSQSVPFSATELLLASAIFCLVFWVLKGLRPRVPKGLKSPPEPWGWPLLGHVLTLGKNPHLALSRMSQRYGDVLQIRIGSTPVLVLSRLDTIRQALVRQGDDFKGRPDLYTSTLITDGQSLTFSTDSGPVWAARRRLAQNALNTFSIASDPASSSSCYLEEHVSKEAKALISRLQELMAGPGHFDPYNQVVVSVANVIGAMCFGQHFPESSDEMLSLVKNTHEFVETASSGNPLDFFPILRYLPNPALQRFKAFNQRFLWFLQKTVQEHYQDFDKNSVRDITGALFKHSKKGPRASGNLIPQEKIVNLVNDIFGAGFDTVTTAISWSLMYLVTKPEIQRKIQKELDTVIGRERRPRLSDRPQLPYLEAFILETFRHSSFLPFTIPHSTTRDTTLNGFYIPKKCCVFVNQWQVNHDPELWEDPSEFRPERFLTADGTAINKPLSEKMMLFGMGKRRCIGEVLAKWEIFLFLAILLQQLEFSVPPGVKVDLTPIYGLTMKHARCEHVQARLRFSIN

[4] = Oral bioavailability in rat; type: ADME, organism-based; settings: in vivo
Cytochrome P450 3A4 = Cytochrome P450 3A4 (Homo sapiens, UniProt P08684); experiment: Inhibition of CYP3A4; type: ADME
Cytochrome P450 2C9 = Cytochrome P450 2C9 (Homo sapiens, UniProt P11712); experiment: Inhibition of CYP2C9; type: ADME
Cytochrome P450 2D6 = Cytochrome P450 2D6 (Homo sapiens, UniProt P10635); experiment: Inhibition of CYP2D6; type: ADME
Rattus norvegicus = species: Rattus norvegicus; experiment: Volume of distribution in rat; type: ADME, organism-based; settings: in vivo
[5] = Half life in iv dosed in rat; type: ADME, organism-based; settings: in vivo
[6] = molecular target: T4, C-C chemokine receptor type 5 (Homo sapiens, UniProt P51681); experiment: Antagonist activity at CCR5; type: functional
[7] = molecular target: T5, C-C chemokine receptor type 4 (Homo sapiens, UniProt P51679); experiment: Antagonist activity at CCR4; type: functional
T5 sequence (P51679 whole entry): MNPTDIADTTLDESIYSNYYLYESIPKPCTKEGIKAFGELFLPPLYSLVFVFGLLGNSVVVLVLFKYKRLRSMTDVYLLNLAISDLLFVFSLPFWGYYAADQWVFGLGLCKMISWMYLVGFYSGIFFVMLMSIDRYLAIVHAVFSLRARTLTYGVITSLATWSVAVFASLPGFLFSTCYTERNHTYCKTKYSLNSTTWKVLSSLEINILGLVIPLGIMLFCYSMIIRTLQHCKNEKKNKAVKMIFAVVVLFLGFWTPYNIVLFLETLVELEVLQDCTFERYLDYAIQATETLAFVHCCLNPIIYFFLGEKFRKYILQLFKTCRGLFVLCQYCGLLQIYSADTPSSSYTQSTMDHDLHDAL

[8] = Clearance in rat; type: ADME, organism-based; settings: in vivo
[9] = Half life in po dosed in rat; type: ADME, organism-based; settings: in vivo
[10] = molecular target: T1, C-C chemokine receptor type 2; experiment: Antagonist activity at CCR2 in human THP1 cells assessed as inhibition of CCL2-induced chemotaxis at 1 uM in presence of 1% human serum; type: functional, cell-based; settings: THP-1
Procedure, shortened: (§1)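 Boyden chamber (48-well) chemotaxis of THP-1 cells stimulated with CCL2. Foetal bovine serum or human serum was added to the assay buffer.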
Target sequence in this assay (P41597 whole entry, looked up): as the sequence (P41597 whole entry) above

[11] = Lipophilicity, log D of the compound; type: physicochemical; settings: octanol/water
[12] = molecular target: T1, C-C chemokine receptor type 2; experiment: Antagonist activity at CCR2 in human THP1 cells assessed as inhibition of CCL2-induced chemotaxis at 1 uM in presence of 0.1% human serum; type: functional, cell-based; settings: THP-1; procedure, shortened: as §1
Target sequence in this assay (P41597 whole entry, looked up): as the sequence (P41597 whole entry) above

[13] = molecular target: Voltage-gated inwardly rectifying potassium channel KCNH2 (Homo sapiens, UniProt Q12809); experiment: Binding affinity to human ERG by fluorescence-polarization binding assay
[14] = molecular target: T4, C-C chemokine receptor type 5; experiment: Antagonist activity at CCR5 at 10 uM; type: functional; design: scale not given: the % may be the effect or the level left
Target sequence in this assay (P51681 whole entry, looked up): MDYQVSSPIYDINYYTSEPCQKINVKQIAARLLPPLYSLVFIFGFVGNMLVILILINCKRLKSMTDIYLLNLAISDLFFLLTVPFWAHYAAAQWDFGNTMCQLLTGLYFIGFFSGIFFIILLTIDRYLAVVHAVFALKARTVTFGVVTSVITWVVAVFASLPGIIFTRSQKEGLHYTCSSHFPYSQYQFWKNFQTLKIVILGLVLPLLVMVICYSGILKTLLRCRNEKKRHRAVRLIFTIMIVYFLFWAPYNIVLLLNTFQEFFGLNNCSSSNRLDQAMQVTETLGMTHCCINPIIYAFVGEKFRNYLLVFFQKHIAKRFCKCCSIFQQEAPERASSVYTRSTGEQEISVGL

[15] = molecular target: C-C chemokine receptor type 1 (Homo sapiens) (UniProt P32246); experiment: Antagonist activity at human CCR1
[16] = molecular target: T1, C-C chemokine receptor type 2; experiment: Antagonist activity at CCR2 in human THP1 cells assessed as inhibition of CCL2-induced chemotaxis at 10 uM in presence of 1% human serum; type: functional, cell-based; settings: THP-1; procedure, shortened: as §1
Target sequence in this assay (P41597 whole entry, looked up): as the sequence (P41597 whole entry) above

[17] = molecular target: C-C chemokine receptor type 1 (Homo sapiens) (UniProt P32246); experiment: Antagonist activity at CCR1

Cytochrome P450 3A4, sequence (P08684 whole entry): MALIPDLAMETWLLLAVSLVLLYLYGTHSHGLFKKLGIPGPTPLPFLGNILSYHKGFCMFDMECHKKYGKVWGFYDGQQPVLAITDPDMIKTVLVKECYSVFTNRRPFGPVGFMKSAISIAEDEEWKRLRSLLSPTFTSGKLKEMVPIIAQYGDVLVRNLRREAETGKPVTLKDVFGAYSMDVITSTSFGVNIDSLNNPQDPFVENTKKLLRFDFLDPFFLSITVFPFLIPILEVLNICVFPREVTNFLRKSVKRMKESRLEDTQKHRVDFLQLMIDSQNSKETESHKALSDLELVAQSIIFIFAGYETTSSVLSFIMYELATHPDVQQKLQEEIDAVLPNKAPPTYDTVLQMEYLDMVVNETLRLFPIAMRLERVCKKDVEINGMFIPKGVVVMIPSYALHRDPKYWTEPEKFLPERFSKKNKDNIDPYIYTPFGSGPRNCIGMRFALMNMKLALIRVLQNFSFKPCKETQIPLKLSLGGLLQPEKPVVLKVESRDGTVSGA
Cytochrome P450 2C19, sequence (P33261 whole entry): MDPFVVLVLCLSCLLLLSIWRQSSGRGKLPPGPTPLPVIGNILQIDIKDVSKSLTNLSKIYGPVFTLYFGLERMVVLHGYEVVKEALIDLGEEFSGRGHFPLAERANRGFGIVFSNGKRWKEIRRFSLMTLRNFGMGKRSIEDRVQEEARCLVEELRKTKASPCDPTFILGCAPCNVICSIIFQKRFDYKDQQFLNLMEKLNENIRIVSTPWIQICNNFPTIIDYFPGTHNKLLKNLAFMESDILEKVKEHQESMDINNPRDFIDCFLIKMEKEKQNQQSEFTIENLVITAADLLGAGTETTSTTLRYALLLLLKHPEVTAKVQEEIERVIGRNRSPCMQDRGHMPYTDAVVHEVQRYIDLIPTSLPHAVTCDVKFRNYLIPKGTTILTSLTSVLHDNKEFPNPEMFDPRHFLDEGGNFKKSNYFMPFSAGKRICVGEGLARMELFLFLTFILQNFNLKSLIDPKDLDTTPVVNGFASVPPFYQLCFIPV
Cytochrome P450 2D6, sequence (P10635 whole entry): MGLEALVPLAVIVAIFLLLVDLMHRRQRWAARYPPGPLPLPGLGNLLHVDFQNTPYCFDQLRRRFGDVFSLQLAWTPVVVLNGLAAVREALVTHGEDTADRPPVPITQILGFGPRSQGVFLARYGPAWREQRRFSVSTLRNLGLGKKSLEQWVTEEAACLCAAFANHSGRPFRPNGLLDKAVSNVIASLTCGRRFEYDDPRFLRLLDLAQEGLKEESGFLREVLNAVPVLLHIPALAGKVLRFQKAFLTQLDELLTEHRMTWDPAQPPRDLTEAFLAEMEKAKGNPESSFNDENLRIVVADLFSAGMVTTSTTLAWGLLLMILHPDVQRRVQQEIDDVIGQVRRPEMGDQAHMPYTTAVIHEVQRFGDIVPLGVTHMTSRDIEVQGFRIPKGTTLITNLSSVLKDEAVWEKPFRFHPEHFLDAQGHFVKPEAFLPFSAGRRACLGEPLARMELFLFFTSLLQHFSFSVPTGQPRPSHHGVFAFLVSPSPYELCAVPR
Cytochrome P450 2C9, sequence (P11712 whole entry): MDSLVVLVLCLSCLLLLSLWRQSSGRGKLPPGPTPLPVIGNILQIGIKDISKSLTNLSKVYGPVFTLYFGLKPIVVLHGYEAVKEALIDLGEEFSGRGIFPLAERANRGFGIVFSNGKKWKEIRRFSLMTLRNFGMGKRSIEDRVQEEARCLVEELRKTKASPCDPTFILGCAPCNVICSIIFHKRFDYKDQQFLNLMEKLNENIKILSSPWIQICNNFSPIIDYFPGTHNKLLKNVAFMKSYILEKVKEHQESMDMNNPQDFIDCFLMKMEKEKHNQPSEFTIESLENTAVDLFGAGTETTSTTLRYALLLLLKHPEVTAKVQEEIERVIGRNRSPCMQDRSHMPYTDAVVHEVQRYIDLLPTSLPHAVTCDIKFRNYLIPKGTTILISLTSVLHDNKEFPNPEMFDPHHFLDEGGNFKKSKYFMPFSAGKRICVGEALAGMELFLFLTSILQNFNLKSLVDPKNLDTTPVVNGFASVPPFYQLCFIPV
C-C chemokine receptor type 2 (Mus musculus, UniProt P51683), sequence (P51683 whole entry): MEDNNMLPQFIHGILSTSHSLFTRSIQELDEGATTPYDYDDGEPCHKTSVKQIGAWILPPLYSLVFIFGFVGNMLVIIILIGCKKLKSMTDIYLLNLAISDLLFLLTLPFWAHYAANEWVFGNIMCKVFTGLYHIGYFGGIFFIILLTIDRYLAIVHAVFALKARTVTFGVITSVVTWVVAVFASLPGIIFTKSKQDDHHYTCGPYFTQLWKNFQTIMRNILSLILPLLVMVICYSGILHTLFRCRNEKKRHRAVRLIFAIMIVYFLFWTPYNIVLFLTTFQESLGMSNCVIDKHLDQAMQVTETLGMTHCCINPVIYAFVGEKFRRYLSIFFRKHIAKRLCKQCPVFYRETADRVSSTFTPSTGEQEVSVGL
Voltage-gated inwardly rectifying potassium channel KCNH2, sequence (Q12809 whole entry): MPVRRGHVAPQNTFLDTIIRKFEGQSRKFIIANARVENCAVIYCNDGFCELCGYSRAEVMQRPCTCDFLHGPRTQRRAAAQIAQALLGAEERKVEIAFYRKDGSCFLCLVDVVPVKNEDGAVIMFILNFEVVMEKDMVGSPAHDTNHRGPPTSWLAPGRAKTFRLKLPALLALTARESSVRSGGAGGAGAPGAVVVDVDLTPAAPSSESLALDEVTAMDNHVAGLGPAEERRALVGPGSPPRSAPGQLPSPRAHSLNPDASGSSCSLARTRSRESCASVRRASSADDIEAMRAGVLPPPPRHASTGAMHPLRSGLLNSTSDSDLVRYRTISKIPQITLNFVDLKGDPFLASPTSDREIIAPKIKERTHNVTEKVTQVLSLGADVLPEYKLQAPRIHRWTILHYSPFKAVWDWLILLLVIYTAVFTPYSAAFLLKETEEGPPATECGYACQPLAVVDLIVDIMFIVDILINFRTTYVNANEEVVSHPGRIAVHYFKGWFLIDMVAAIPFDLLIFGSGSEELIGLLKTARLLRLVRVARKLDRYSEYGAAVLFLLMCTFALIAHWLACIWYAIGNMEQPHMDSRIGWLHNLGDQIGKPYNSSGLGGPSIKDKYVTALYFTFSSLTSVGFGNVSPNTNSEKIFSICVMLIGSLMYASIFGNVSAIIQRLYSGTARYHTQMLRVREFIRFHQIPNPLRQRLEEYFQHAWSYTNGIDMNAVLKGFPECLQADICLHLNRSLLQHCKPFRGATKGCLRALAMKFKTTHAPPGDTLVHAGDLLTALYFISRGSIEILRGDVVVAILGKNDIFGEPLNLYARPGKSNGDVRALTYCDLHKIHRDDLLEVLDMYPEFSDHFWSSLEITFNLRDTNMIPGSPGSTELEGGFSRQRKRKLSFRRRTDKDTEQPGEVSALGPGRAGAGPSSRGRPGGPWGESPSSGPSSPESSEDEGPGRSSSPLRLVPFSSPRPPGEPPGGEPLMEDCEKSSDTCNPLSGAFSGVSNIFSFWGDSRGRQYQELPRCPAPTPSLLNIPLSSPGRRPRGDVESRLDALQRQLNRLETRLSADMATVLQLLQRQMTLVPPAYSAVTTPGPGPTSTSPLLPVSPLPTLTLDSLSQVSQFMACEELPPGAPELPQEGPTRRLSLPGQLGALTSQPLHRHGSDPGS

O=C(O)c1ccccc1Oc1ccc(C(F)(F)F)cc1NS(=O)(=O)c1ccc(Cl)cc1
Ki [1]: 1580 nM
Ki [2]: 794 nM
Ki [3]: 501 nM

O=C(O)c1ccccc1Oc1ccc(Cl)cc1NS(=O)(=O)c1ccc(Cl)c(Cl)c1
IC50 (Cytochrome P450 2C19): 11000 nM
IC50 (Cytochrome P450 1A2): 39800 nM
bioavailability [4]: 70%
IC50 (Cytochrome P450 3A4): 10000 nM
IC50 (Cytochrome P450 2C9): 4170 nM
IC50 (Cytochrome P450 2D6): 53700 nM
Vd (Rattus norvegicus): 0.2 L/kg
half-life [5]: 6.5 h
IC50 [6]: 631 nM
Ki [7]: 398 nM
clearance [8]: 0.6 mL/min/kg
half-life [9]: 5.9 h

O=C(O)c1ccccc1Oc1ncncc1NS(=O)(=O)c1ccc(Cl)c(Cl)c1
Ki [2]: 398 nM

Cc1ncccc1Oc1ncc(Cl)cc1NS(=O)(=O)c1ccc(Cl)c(Cl)c1
IC50 (Cytochrome P450 2C19): 22400 nM
Ki [2]: 10 nM
inhibition [10]: 50%
IC50 (Cytochrome P450 1A2): > 100000 nM
bioavailability [4]: 75%
IC50 (Cytochrome P450 3A4): 19500 nM
IC50 (Cytochrome P450 2C9): 1350 nM
IC50 (Cytochrome P450 2D6): > 100000 nM
Vd (Rattus norvegicus): 0.34 L/kg
logD [11]: 2.7
half-life [5]: 0.8 h
inhibition [12]: 72%
IC50 [13]: > 31600 nM
Ki [7]: 1260 nM
Activity [14]: 40%
clearance [8]: 4.3 mL/min/kg
half-life [9]: 2.3 h

O=C(O)c1cccc(Oc2ncc(Cl)cc2NS(=O)(=O)c2ccc(Cl)c(Cl)c2)c1
Ki [2]: 1.58 nM
inhibition [10]: 33%
logD [11]: 0.44
inhibition [12]: 42%

CS(=O)(=O)c1ccc(Oc2ccccc2C(=O)O)c(NS(=O)(=O)c2ccc(Cl)cc2)c1
Ki [2]: > 3160 nM

O=C(O)c1ccccc1Oc1c(Cl)cccc1NS(=O)(=O)c1ccc(Cl)cc1
Ki [15]: 501 nM
Ki [2]: 398 nM

O=C(O)c1ccc(Oc2ncc(Cl)cc2NS(=O)(=O)c2ccc(Cl)c(Cl)c2)cc1
Ki [2]: 3.16 nM
logD [11]: 0.4

O=C(O)c1ccccc1Oc1ccc(Cl)cc1NS(=O)(=O)c1ccc(Cl)cc1
Ki [15]: 158 nM
Ki [2]: 20 nM
inhibition [16]: 65%

O=C(O)c1c(F)cccc1Oc1ncc(Cl)cc1NS(=O)(=O)c1ccc(Cl)c(Cl)c1
Ki [2]: 2 nM

O=C(NCCO)c1ccccc1Oc1ncc(Cl)cc1NS(=O)(=O)c1ccc(Cl)c(Cl)c1
Ki [2]: 25.1 nM
inhibition [10]: 0%
bioavailability [4]: 37%
Vd (Rattus norvegicus): 0.47 L/kg
logD [11]: 2.1
half-life [5]: 1.1 h
inhibition [12]: 31%
IC50 [13]: > 63100 nM
Ki [7]: 1580 nM
Activity [14]: < 10%
clearance [8]: 13 mL/min/kg

O=C(O)c1ccccc1Oc1cccc(F)c1NS(=O)(=O)c1ccc(Cl)cc1
Ki [2]: > 3160 nM
Ki [17]: > 3160 nM

O=S(=O)(Nc1cc(Cl)cnc1Oc1cccnn1)c1ccc(Cl)c(Cl)c1
Ki [2]: 200 nM

O=C(O)c1ccccc1Oc1cnccc1NS(=O)(=O)c1ccc(Cl)c(Cl)c1
Ki [2]: 50.1 nM
inhibition [10]: 0%
inhibition [12]: 15%

O=C(O)c1ccccc1Oc1nccnc1NS(=O)(=O)c1ccc(Cl)c(Cl)c1
Ki [2]: 794 nM

N#Cc1ccc(Oc2ncc(Cl)cc2NS(=O)(=O)c2ccc(Cl)c(Cl)c2)cn1
Ki [2]: 15.8 nM
logD [11]: 2.12

O=C(O)c1cncc(Oc2ncc(Cl)cc2NS(=O)(=O)c2ccc(Cl)c(Cl)c2)c1
Ki [2]: 10 nM
inhibition [10]: 0%
logD [11]: -0.67
inhibition [12]: 17%

O=C(O)c1ccccc1Oc1ccccc1NS(=O)(=O)c1ccc(Cl)cc1
Ki [1]: 2000 nM
Ki [2]: 251 nM
Ki [3]: 316 nM

O=C(O)c1ccccc1Oc1ccc(F)cc1NS(=O)(=O)c1ccc(Cl)cc1
Ki [15]: 251 nM
Ki [2]: 39.8 nM
inhibition [16]: 52%

Cc1ccc(NS(=O)(=O)c2ccc(Cl)cc2)c(Oc2ccccc2C(=O)O)c1
Ki [2]: 631 nM
Ki [17]: 631 nM

Cc1ncccc1Oc1ncc(C#N)cc1NS(=O)(=O)c1ccc(Cl)c(Cl)c1
Ki [2]: 50.1 nM
inhibition [10]: 12%
logD [11]: 1.5
inhibition [12]: 43%

Cc1cccc(NS(=O)(=O)c2ccc(Cl)cc2)c1Oc1ccccc1C(=O)O
Ki [15]: > 3160 nM
Ki [2]: > 3160 nM

CS(=O)(=O)Nc1cc(Cl)ccc1Oc1ccccc1C(=O)O
Ki [2]: 398 nM

O=C(O)c1ccccc1Oc1ccc(Cl)cc1NS(=O)(=O)c1ccccc1
Ki [2]: 158 nM

O=S(=O)(Nc1cc(Cl)cnc1Oc1cncc(Cl)c1)c1ccc(Cl)c(Cl)c1
IC50 (Cytochrome P450 2C19): 6610 nM
Ki [2]: 12.6 nM
inhibition [10]: 0%
IC50 (Cytochrome P450 1A2): > 100000 nM
bioavailability [4]: 58%
IC50 (Cytochrome P450 3A4): 437 nM
IC50 (Cytochrome P450 2C9): 1070 nM
IC50 (Cytochrome P450 2D6): > 100000 nM
Vd (Rattus norvegicus): 0.2 L/kg
logD [11]: 3.1
half-life [5]: 1.2 h
inhibition [12]: 55%
clearance [8]: 2.4 mL/min/kg

O=C(O)c1ccccc1Oc1c(F)cc(C(F)(F)F)cc1NS(=O)(=O)c1ccc(Cl)cc1
Ki [1]: 251 nM
Ki [2]: 31.6 nM
Ki [3]: 126 nM

N#Cc1ccc(Oc2ccccc2C(=O)O)c(NS(=O)(=O)c2ccc(Cl)cc2)c1
Ki [15]: 1000 nM
Ki [2]: 63.1 nM

O=C(O)c1ccccc1Oc1ncccc1NS(=O)(=O)c1ccc(Cl)c(Cl)c1
Ki [2]: 31.6 nM
inhibition [10]: 41%
inhibition [12]: 60%

O=C(O)c1ccccc1Oc1ccc(Cl)cc1NS(=O)(=O)c1ccc(Cl)s1
Ki [2]: 5.01 nM

O=C(O)c1ccccc1Oc1ccc(Cl)cc1NS(=O)(=O)c1cccc(Cl)c1
Ki [2]: 7.94 nM

O=C(O)c1c(F)cccc1Oc1ccc(C(F)(F)F)cc1NS(=O)(=O)c1ccc(Cl)cc1
Ki [1]: 1000 nM
Ki [2]: 126 nM
Ki [3]: 126 nM

Reference: ChEMBL document CHEMBL1177762, “Identification of a sulfonamide series of CCR2 antagonists” (Bioorg Med Chem Lett, 2010)
